# From ChEMBL document CHEMBL1143625, “Bisphosphonate inhibitors of Toxoplasma gondi growth: in vitro, QSAR, and in vivo investigations” (J Med Chem, 2005)
# pIC50: −log10 of the molar value.
# What was measured:
# HFF [1] = test: Inhibitory concentration against the growth of Toxoplasma gondii overexpressing FPPS enzyme in human foreskin fibroblast monolayer cells; (control = 2.4 uM, experiment 3); format: functional, cell-based
# How it was run: (§1)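 FPPS-overexpressing T. gondii line: 2F clone tachyzoites (beta-galactosidase) electroporated with 50 µg ptubTgFPPS-FLAG/sagCAT. Stable lines were selected with 20 µM chloramphenicol and cloned by limiting dilution, giving 4-5-fold more FPPS by Western blot. Assay: compounds serially diluted in medium on confluent HFF; 10^4 tachyzoites/mL (filtered 3 µm, needle-passed); 48 h at 37 °C. Lysis, then CPRG read at 570 nm; IC50 from rectangular hyperbolic fit of % inhibition.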
# HFF [2] = test: Inhibitory concentration against the growth of Toxoplasma gondii overexpressing FPPS enzyme in human foreskin fibroblast monolayer cells; (control = 2.2 uM, experiment 1); format: functional, cell-based; how it was run: as §1
# HFF [3] = test: Inhibitory concentration against the growth of Toxoplasma gondii overexpressing FPPS enzyme in human foreskin fibroblast monolayer cells; (control = 2.5 uM, experiment 2); format: functional, cell-based; how it was run: as §1
# [4] = In vitro inhibitory concentration against the growth of Toxoplasma gondii in human foreskin fibroblast monolayer cells (HFF cells); format: functional, cell-based
# How it was run: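 T. gondii 2F clone tachyzoites expressing β-galactosidase, kept in HFF in DMEM with 10% FBS, 2 mM glutamine and 1 mM pyruvate. Confluent HFF monolayers were given serially diluted drug in medium, then 10^4 filtered, needle-passed tachyzoites/mL, and held 48 h at 37 °C. Cells were lysed at 50 °C, and CPRG turnover was read at 570 nm. IC50 came from a hyperbolic fit of % inhibition against concentration.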
# KB = test: Lethal dose required to inhibit the growth of human KB (nasopharyngeal carcinoma) cell line; format: functional; conditions: read-out: LD50 (the source's name)
# [5] = Therapeutic index (TI) value as ratio of lethal dose (LD50) to the inhibitory concentration (IC50); format: cell-based; conditions: human, KB cells; read-out: TI
# HFF [6] = test: Inhibitory concentration against the growth of Toxoplasma gondii overexpressing FPPS enzyme in human foreskin fibroblast monolayer cells; (control = 0.28 uM, experiment 3); format: functional, cell-based; how it was run: as §1
# HFF [7] = test: Inhibitory concentration against the growth of Toxoplasma gondii overexpressing FPPS enzyme in human foreskin fibroblast monolayer cells; (control = 0.12 uM, experiment 1); format: functional, cell-based; how it was run: as §1
# HFF [8] = test: Inhibitory concentration against the growth of Toxoplasma gondii overexpressing FPPS enzyme in human foreskin fibroblast monolayer cells; (control = 0.30 uM, experiment 2); format: functional, cell-based; how it was run: as §1
# HFF [9] = test: Inhibitory concentration against the growth of Toxoplasma gondii overexpressing FPPS enzyme in human foreskin fibroblast monolayer cells; (control = 0.15 uM, experiment 2); format: functional, cell-based; how it was run: as §1
# HFF [10] = test: Inhibitory concentration against the growth of Toxoplasma gondii overexpressing FPPS enzyme in human foreskin fibroblast monolayer cells; (control = 0.55 uM, experiment 3); format: functional, cell-based; how it was run: as §1
# HFF [11] = test: Inhibitory concentration against the growth of Toxoplasma gondii overexpressing FPPS enzyme in human foreskin fibroblast monolayer cells; (control = 0.62 uM, experiment 1); format: functional, cell-based; how it was run: as §1
# HFF [12] = test: Inhibitory concentration against the growth of Toxoplasma gondii overexpressing FPPS enzyme in human foreskin fibroblast monolayer cells; (control = 0.29 uM); format: functional, cell-based; how it was run: as §1
# HFF [13] = test: Inhibitory concentration against the growth of Toxoplasma gondii overexpressing FPPS enzyme in human foreskin fibroblast monolayer cells; (control = 0.79 uM, experiment 3); format: functional, cell-based; how it was run: as §1
# HFF [14] = test: Inhibitory concentration against the growth of Toxoplasma gondii overexpressing FPPS enzyme in human foreskin fibroblast monolayer cells; (control = 1.1 uM, experiment 2); format: functional, cell-based; how it was run: as §1
# HFF [15] = test: Inhibitory concentration against the growth of Toxoplasma gondii overexpressing FPPS enzyme in human foreskin fibroblast monolayer cells; (control = 0.60 uM, experiment 1); format: functional, cell-based; how it was run: as §1
SMILES,pIC50 [4],CC50 (KB) [µM],selectivity ratio [5],also measured
CCCCCCCCC(O)(P(=O)(O)O)P(=O)(O)O,5.62,–,–,pIC50 (HFF [1]): 5.24; pIC50 (HFF [2]): 5.48; pIC50 (HFF [3]): 5.24
O=P(O)(O)C(Nc1ccnc(O)c1)P(=O)(O)O,4.76,257,14.8,–
O=P(O)(O)C(O)(CC1=NC=NC1)P(=O)(O)O,5.17,41,6.12,–
O=P(O)(O)C(Sc1ccccn1)P(=O)(O)O,4.29,–,–,–
O=[N+]([O-])c1cccc(CC(O)(P(=O)(O)O)P(=O)(O)O)c1,4.32,–,–,–
Cc1cccc(CC(O)(P(=O)(O)O)P(=O)(O)O)c1,4.44,–,–,–
O=P(O)(O)C(Nc1cccc(Cc2ccccc2)c1)P(=O)(O)O,4.25,–,–,–
O=P(O)(O)C(O)(Cc1cccc2ccccc12)P(=O)(O)O,4.16,–,–,–
C[C@H](NC(P(=O)(O)O)P(=O)(O)O)c1cccc2ccccc12,4.26,–,–,–
CCc1cccc(NC(P(=O)(O)O)P(=O)(O)O)n1,3.66,–,–,–
O=P(O)(O)C(O)(Cn1cnc2ccccc21)P(=O)(O)O,5.35,–,–,–
CCC(C)NC(P(=O)(O)O)P(=O)(O)O (stereo not drawn),3.78,–,–,–
O=P(O)(O)C(Nc1nccc2ccccc12)P(=O)(O)O,4.68,673,32.2,–
O=P(O)(O)C(Nc1ccccn1)P(=O)(O)O,4.35,465,10.4,–
Cc1csc(NC(P(=O)(O)O)P(=O)(O)O)n1,4.51,–,–,–
O=P(O)(O)C(O)(CCc1cccnc1)P(=O)(O)O,3.83,> 804,> 5.46,–
CCCCCCCC(O)(P(=O)(O)O)P(=O)(O)O,4.86,302,21.9,–
NCCCCC(O)(P(=O)(O)O)P(=O)(O)O,3.90,91,0.72,–
CCCCCCCCCCC(O)(P(=O)(O)O)P(=O)(O)O,6.55,> 826,> 2950,pIC50 (HFF [6]): 5.77; pIC50 (HFF [7]): 5.96; pIC50 (HFF [8]): 5.92
CCCCC(O)(P(=O)(O)O)P(=O)(O)O,3.82,> 1040,> 6.95,–
O=P(O)(O)C(Nc1cccnc1)P(=O)(O)O,4.38,782,18.6,–

SMILES,pIC50 [4],CC50 (KB) [µM],selectivity ratio [5],also measured
CC(C)(C)c1cccc(NC(P(=O)(O)O)P(=O)(O)O)c1,3.81,–,–,–
CC1CCCCN1C(P(=O)(O)O)P(=O)(O)O (stereo not drawn),3.88,–,–,–
CC(C)c1cccc(NC(P(=O)(O)O)P(=O)(O)O)c1,3.79,–,–,–
CN(Cc1ccccc1)C(P(=O)(O)O)P(=O)(O)O,4.12,–,–,–
Cc1ccnc(N(Cc2ccccc2)C(P(=O)(O)O)P(=O)(O)O)c1,3.65,–,–,–
C[C@@H](NC(P(=O)(O)O)P(=O)(O)O)c1cccc2ccccc12,4.20,–,–,–
Nc1ccc(CC(O)(P(=O)(O)O)P(=O)(O)O)cc1,4.10,218,2.71,–
O=P(O)(O)C(O)(Cc1ccccn1)P(=O)(O)O,5.09,13.9,1.71,–
O=P(O)(O)C(N1CCCCC1)P(=O)(O)O,4.29,> 1120,> 21.9,–
Cc1cc(C)nc(NC(P(=O)(O)O)P(=O)(O)O)c1,3.63,633,2.7,–
CCCCCCCCCC(O)(P(=O)(O)O)P(=O)(O)O,6.26,> 892,> 1620,pIC50 (HFF [9]): 6.24; pIC50 (HFF [10]): 5.77; pIC50 (HFF [11]): 5.72
Cc1cccnc1NC(P(=O)(O)O)P(=O)(O)O,4.35,179,4.02,–
CCCCCCC(O)(P(=O)(O)O)P(=O)(O)O,4.60,107,4.23,–
O=P(O)(O)C(O)(CSc1ccncc1)P(=O)(O)O,4.14,> 746,> 10.3,–
Cc1ccnc(NC(P(=O)(O)O)P(=O)(O)O)c1,4.23,137,2.32,–
O=P(O)(O)C(O)(Cc1ccncc1)P(=O)(O)O,5.46,171,48.9,–
CCC(C)CNC(P(=O)(O)O)P(=O)(O)O (stereo not drawn),4.44,394,10.8,–
O=P(O)(O)C(O)(Cc1ccccc1)P(=O)(O)O,4.04,> 931,> 10.3,–
"O=P(O)(O)C(Nc1ccc(Cl)cc1Cl)P(=O)(O)O [2,4-DICHLOROPHENYLAMINOMETHYLENEBISPHOSPHONIC ACID]",3.81,–,–,–
CCCCN(CC)C(P(=O)(O)O)P(=O)(O)O [(BUTYL(ETHYL)AMINO)METHYLENEDIPHOSPHONIC ACID],3.88,> 1060,> 7.99,–
CCCCNC(P(=O)(O)O)P(=O)(O)O [(BUTYLAMINO)METHYLENEDIPHOSPHONIC ACID],4.12,212,2.78,–

SMILES,pIC50 [4],CC50 (KB) [µM],selectivity ratio [5],also measured
O=P(O)(O)C(NC1CCC1)P(=O)(O)O [(CYCLOBUTYLAMINO)METHYLENEDIPHOSPHONIC ACID],3.92,260,2.15,–
O=P(O)(O)C(NC1CCCCCCC1)P(=O)(O)O [(CYCLOOCTYLAMINO)METHYLENEDIPHOSPHONIC ACID],4.36,354,8.19,–
O=P(O)(O)C(NC1CCCC1)P(=O)(O)O [(CYCLOPENTYLAMINO)METHYLENEDIPHOSPHONIC ACID],4.16,629,9.19,–
O=P(O)(O)C(NC1CC1)P(=O)(O)O [(CYCLOPROPYLAMINO)METHYLENEDIPHOSPHONIC ACID],4.64,246,10.7,–
O=P(O)(O)C(N(C1CCCCC1)C1CCCCC1)P(=O)(O)O [(DICYCLOHEXYLAMINO)METHYLENEDIPHOSPHONIC ACID],4.38,> 844,> 20.1,–
CC(C)CCNC(P(=O)(O)O)P(=O)(O)O [(ISOPENTYLAMINO)METHYLENEDIPHOSPHONIC ACID],3.87,480,3.56,–
CCCCCCCCCNC(P(=O)(O)O)P(=O)(O)O [(NONYLAMINO)METHYLENEDIPHOSPHONIC ACID],5.05,> 919,> 103,–
CCCNC(P(=O)(O)O)P(=O)(O)O [(PROPYLAMINO)METHYLENEDIPHOSPHONIC ACID],4.16,499,7.21,–
NCCCC(O)(P(=O)(O)O)P(=O)(O)O [ALENDRONIC ACID],3.96,–,–,–
O=C1C(O)=C([C@H]2CC[C@H](c3ccc(Cl)cc3)CC2)C(=O)c2ccccc21 [ATOVAQUONE],–,–,–,pIC50 (HFF [12]): 6.55
CCCCCN(C)CCC(O)(P(=O)(O)O)P(=O)(O)O [IBANDRONIC ACID],4.26,10.4,0.19,–
O=P(O)(O)C(NC1CCCCCC1)P(=O)(O)O [INCADRONIC ACID],4.40,166,4.19,–
O=P(O)(O)C(O)(Cc1cnc2ccccn12)P(=O)(O)O [MINODRONIC ACID],5.73,–,–,–
O=P(O)(O)C(N1CCCCCC1)P(=O)(O)O [N-(HEXAMETHYLENEIMINO)METHYLENEBISPHOSPHONIC ACID],4.05,> 1100,> 12.2,–
NCCCCCC(O)(P(=O)(O)O)P(=O)(O)O [NERIDRONIC ACID],4.22,680,11.4,–
NCCC(O)(P(=O)(O)O)P(=O)(O)O [PAMIDRONIC ACID],4.42,156,4.11,–
O=P(O)(O)C(O)(Cc1cccnc1)P(=O)(O)O [RISEDRONIC ACID],5.62,255,106,–
O=P(O)(O)C(N1CCSCC1)P(=O)(O)O [THIOMORPHOLINOMETHYLENEDIPHOSPHONIC ACID],3.79,> 1080,> 6.73,–
O=P(O)(O)C(O)(Cn1ccnc1)P(=O)(O)O [ZOLEDRONIC ACID],6.10,63.7,80.9,pIC50 (HFF [13]): 5.11; pIC50 (HFF [14]): 5.08; pIC50 (HFF [15]): 5.11
